Results taken from ChEMBL document CHEMBL1142063, “Synthesis of omeprazole analogues and evaluation of these as potential inhibitors of the multidrug efflux pump NorA of Staphylococcus aureus” (2007).

Columns and labels:
[1] = test system: Staphylococcus aureus; assay: Increase in 5 ug sparfloxacin antibacterial activity against Staphylococcus aureus SA1199B mutant overexpressing NorA at 128 ug/ml by disk diffusion method; format: functional
Summary of the method: (§1)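 Agar diffusion on Mueller-Hinton agar (adjusted to 20 μg/ml Ca²⁺ and 10 μg/ml Mg²⁺), used plain or with the efflux inhibitor incorporated at the stated concentration. Disks were 5 μg for the fluoroquinolones and 30 μg for chloramphenicol. Plates were incubated overnight at 37°C, and inhibition zone diameters were measured. Values are means of at least three independent experiments.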

[2] = test system: Staphylococcus aureus; assay: Increase in 5 ug moxifloxacin antibacterial activity against Staphylococcus aureus SA1199B mutant overexpressing NorA at 128 ug/ml by disk diffusion method; format: functional; summary of the method: as §1
[3] = test system: Staphylococcus aureus; assay: Increase in 30 ug chloramphenicol antibacterial activity against Staphylococcus aureus SA1199B mutant overexpressing NorA at 128 ug/ml by disk diffusion method; format: functional; summary of the method: as §1
[4] = test system: Staphylococcus aureus; assay: Antibacterial activity against Staphylococcus aureus; format: functional
Summary of the method: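 Tube broth dilution MIC against SA-1199 and NorA-overproducing SA-1199B in Mueller-Hinton broth with 20 μg/ml Ca²⁺ and 10 μg/ml Mg²⁺. Inoculum was a 4–5 h 37°C culture diluted 1/10 (≈10⁶ CFU/ml). Compound range was 512 to 1 μg/ml, dissolved in DMSO (final ≤4%).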

[5] = test system: Staphylococcus aureus; assay: Increase in 2 ug/ml Norfloxacin antibacterial activity against wild type Staphylococcus aureus SA1199 at 128 ug/ml by checker board method; format: functional
[6] = test system: Staphylococcus aureus; assay: Increase in 64 ug/ml Norfloxacin antibacterial activity against Staphylococcus aureus SA1199B mutant overexpressing NorA at 128 ug/ml by checker board method; format: functional
[7] = test system: Staphylococcus aureus; assay: Increase in 5 ug Norfloxacin antibacterial activity against Staphylococcus aureus SA1199B mutant overexpressing NorA at 128 ug/ml by disk diffusion method; format: functional; summary of the method: as §1
[8] = test system: Staphylococcus aureus; assay: Increase in 5 ug ciprofloxacin antibacterial activity against Staphylococcus aureus SA1199B mutant overexpressing NorA at 128 ug/ml by disk diffusion method; format: functional; summary of the method: as §1
[9] = test system: Staphylococcus aureus; assay: Increase in 5 ug ofloxacin antibacterial activity against Staphylococcus aureus SA1199B mutant overexpressing NorA at 128 ug/ml by disk diffusion method; format: functional; summary of the method: as §1
[10] = test system: Staphylococcus aureus; assay: Increase in 5 ug levofloxacin antibacterial activity against Staphylococcus aureus SA1199B mutant overexpressing NorA at 128 ug/ml by disk diffusion method; format: functional; summary of the method: as §1
[11] = test system: Staphylococcus aureus; assay: Antibacterial activity against Staphylococcus aureus SA1199B overexpressing NorA at 5 ug by disk diffusion method; format: functional; conditions: read-out: IZ; summary of the method: as §1
[12] = test system: Staphylococcus aureus; assay: Increase in 16 ug/ml Norfloxacin accumulation in wild type Staphylococcus aureus SA1199 at 128 ug/ml after 20 mins; format: functional
Summary of the method: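 Mid-exponential SA-1199 cells were washed and resuspended in 50 mM sodium phosphate, pH 7.0. They were exposed at time zero to norfloxacin at one-quarter MIC, alone or with EPI at 128 μg/ml. At 5–20 min, cells were spun through silicone-paraffin oil into orthophosphoric acid. Lysate norfloxacin was measured by C18 HPLC with fluorescence detection (ex 240, em 280 nm) and normalized to BCA protein (ng/mg). Triplicate experiments, mean reported.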

[13] = test system: Staphylococcus aureus; assay: Increase in 16 ug/ml Norfloxacin accumulation in Staphylococcus aureus SA1199B mutant overexpressing NorA measured per mg of cell protein at 128 ug/ml after 5 mins; format: functional, organism-based
Summary of the method: (§2)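 SA-1199B was grown to mid-exponential phase in MH broth (4–5 h, 37°C, shaken), then washed and resuspended in 50 mM sodium phosphate, pH 7.0. Cells got norfloxacin at one-quarter MIC, alone or with inhibitor at 128 μg/ml. At 5–20 min, cells were spun through silicone-paraffin oil into orthophosphoric acid. Norfloxacin was measured by HPLC fluorescence (ex 240/[…]) as ng/mg BCA protein. Means of triplicate experiments.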

[14] = test system: Staphylococcus aureus; assay: Increase in 16 ug/ml Norfloxacin accumulation in Staphylococcus aureus SA1199B mutant overexpressing NorA measured per milligram of cell protein at 128 ug/ml after 20 mins; format: functional, organism-based; summary of the method: as §2
[15] = test system: Staphylococcus aureus; assay: Increase in 16 ug/ml Norfloxacin accumulation in Staphylococcus aureus SA1199B mutant overexpressing NorA at 128 ug/ml after 20 mins; format: functional; summary of the method: as §2

SMILES | inhibition zone (IZ) [1] [mm] | inhibition zone (IZ) [2] [mm] | inhibition zone (IZ) [3] [mm] | MIC [4] [µg/mL] | MIC [5] [µg/mL] | MIC [6] [µg/mL] | inhibition zone (IZ) [7] [mm] | inhibition zone (IZ) [8] [mm] | inhibition zone (IZ) [9] [mm] | inhibition zone (IZ) [10] [mm] | zone of inhibition at 5 µg/disc [11] [mm] | Activity [12] [%] | Drug uptake [13] [ng/mg] | Drug uptake [14] [ng/mg] | Activity [15] [%]
Cn1ccnc1[S+]([O-])Cc1nc2ccccc2n2cccc12 (centres undefined) | 27 | 27 | 25 | > 512 | 2 | 32 | 6 | 14 | 19 | 22 | – | – | – | – | –
CCn1cc(C(=O)O)c(=O)c2cc(F)c(N3CCNCC3)cc21 [NORFLOXACIN] | – | – | – | – | – | – | – | – | – | – | 27 | – | – | – | –
COc1ccc2c(c1)nc([S+]([O-])Cc1nc3ccccc3n3cccc13)c1cccn12 (centres undefined) | 27 | 27 | 25 | > 512 | 2 | 32 | 6 | 17 | 19 | 22 | – | – | – | – | –
[O-][S+](Cc1nc2ccccc2n2cccc12)c1nc2ccccc2[nH]1 (centres undefined) | 28 | 28 | 25 | > 512 | 1 | 16 | 10 | 19 | 23 | 24 | – | 10 | 270 | 400 | 40
CC1COc2c(N3CCN(C)CC3)c(F)cc3c(=O)c(C(=O)O)cn1c23 (centres undefined) [OFLOXACIN] | – | – | – | – | – | – | – | – | – | – | 27 | – | – | – | –
COc1ccc2c(c1)nc(C[S+]([O-])c1nc3ccccc3[nH]1)c1cccn12 (centres undefined) | 28 | 28 | 26 | > 512 | 1 | 8 | 13 | 22 | 25 | 24 | – | 10 | 270 | 400 | 40
COc1c(N2C[C@@H]3CCCN[C@@H]3C2)c(F)cc2c(=O)c(C(=O)O)cn(C3CC3)c12 [MOXIFLOXACIN] | – | – | – | – | – | – | – | – | – | – | 27 | – | – | – | –
[O-][S+](Cc1nc2ccccc2n2cccc12)c1ncc[nH]1 (centres undefined) | 27 | 27 | 25 | > 512 | 2 | 32 | 6 | 15 | 19 | 22 | – | – | – | – | –
O=C(O)c1cn(C2CC2)c2cc(N3CCNCC3)c(F)cc2c1=O [CIPROFLOXACIN] | – | – | – | – | – | – | – | – | – | – | 13 | – | – | – | –
COc1ccc2[nH]c([S+]([O-])Cc3nc4cc(OC)ccc4n4cccc34)nc2c1 (centres undefined) | 29 | 28 | 27 | > 512 | 1 | 8 | 16 | 24 | 25 | 24 | – | 10 | 270 | 400 | 40
Cn1c([S+]([O-])Cc2nc3ccccc3n3cccc23)nc2ccccc21 (centres undefined) | 27 | 27 | 25 | > 512 | 2 | 32 | 6 | 15 | 20 | 23 | – | – | – | – | –
COc1ccc2[nH]c([S+]([O-])Cc3nc4ccccc4n4cccc34)nc2c1 (centres undefined) | 27 | 28 | 26 | > 512 | 1 | 8 | 15 | 24 | 25 | 24 | – | 10 | 270 | 400 | 40
COc1ccc2[nH]c([S+]([O-])Cc3nc4ccc(Cl)cc4n4cccc34)nc2c1 (centres undefined) | 27 | 27 | 25 | > 512 | 1 | 16 | 10 | 19 | 21 | 23 | – | 10 | 270 | 400 | 40
[O-][S+](Cc1nc2ccccc2n2cccc12)c1ccccn1 (centres undefined) | 27 | 27 | 25 | > 512 | 2 | 32 | 6 | 17 | 20 | 22 | – | – | – | – | –
